Screens from PubChem BioAssay.
Many of the other results were omitted from the sample, so hits are more common in it than they were.
PostGolgi yeast: growth inhibition of a yeast mutant, post-Golgi transport screen. post-Golgi transport phenotypic cell assay. inhibition, % at 10 µM. 0.9% of 98,000 active. AID 739;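 note: yeast cells grown in 1536-well plates; yeast grown about 18 h at 30C before absorbance read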
Yeast life ext: extends the lifespan of yeast | S. cerevisiae growth with nicotinamide, OD615; deaD strain in restrictive glucose medium | inhibition of the nicotinamide effect, % at 10 µM | 0.68% of 130,000 active;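 active = inhibition above a set limit, placed 3 SD over the median of all compounds, cut at about 26% in these data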
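assay system = DeaD-strain S. cerevisiae | measured by = absorbance at 615 nm | probe or stimulus = nicotinamide 1.5 mM | buffer or medium = CSMM-D glucose medium, restrictive | times = 48 h at 30 °C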
BB579 growth dn: chemicals that inhibit yeast BB579 growth in restrictive medium (lifespan-shortening candidates); S. cerevisiae BB579 growth, OD615, 48 h; inhibition, % at 10 µM; 0.51% of 140,000 active; AID 804;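 active = inhibition above a set limit, 3 SD over the mean compound inhibition, cut at about 44% in these data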
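Assay system: S. cerevisiae DeaD strain BB579 yeast. Medium: CSMM-D restrictive synthetic medium containing dextrose (glucose). Times: 4 h cell preincubation, 48 h compound exposure, 30 °C humidified. Signal: OD615 turbidity measurement. Benchmarks: positive control amphotericin B 10 µg/mL.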
PostGolgi ctrl: growth of the yeast control strain, post-Golgi counter-screen | efflux-deficient yeast background strain, growth absorbance A615, 16 h | 5% of 98,000 active | inhibition, % at 10 µM | AID 738
Large screens that a line does not name were inactive. Cut-off read from the data, not from the text of the source, unless noted: active = inhibition above about 30%; inactive = the rest.

CCOC(=O)C1=NNC2(c3ccc(Cl)cc3)C(=O)N(c3ccc(C)cc3)C(=O)C12 (configuration not stated)	none (no result: PostGolgi yeast, PostGolgi ctrl)
O=C(O)c1ccccc1OCCOCCOc1ccccc1C(=O)O	none
O=S(=O)(Nc1cccc(-c2cn3ccsc3n2)c1)c1ccc(F)cc1	PostGolgi ctrl 40.3
O=C1OCC(CO)(CO)N=C1NNc1ccccc1Cl	BB579 growth dn 98
O=S1(=O)C=C(SCc2cccc(Cl)c2)Nc2ccccc21	none
COc1ccc(Cl)cc1-c1nc(-c2ccncc2)no1	none
O=C(CCc1ccccc1)NC(NC(=S)Nc1ccc(Cl)cc1)C(Cl)(Cl)Cl (configuration not stated)	none
Cc1ccc2c(CC(=O)OCc3nc(N)nc(Nc4ccccc4C)n3)coc2c1	PostGolgi ctrl 36
COc1ccc(OC)c(NC(=O)CSc2nnc(N)s2)c1	none
CC1=[N+]([O-])C(C)(C)CC(C)(C)c2ccccc21	PostGolgi ctrl 30.1
Cc1csc(NC(=O)c2ccc3c(=O)n4c(nc3c2)CCCCC4)n1	none (no result: PostGolgi yeast, PostGolgi ctrl)
CCCCCCCOC(=O)C1=C(C)Nc2ncnn2C1c1cccs1 (configuration not stated)	none
COc1ccc(N=C2S/C(=C\c3ccc(N4CCOCC4)o3)C(=O)N2CCc2c[nH]c3ccccc23)cc1	PostGolgi ctrl 32
CCSc1ncnc2c1sc1nc(-c3ccco3)c3c(c12)CC(C)(C)OC3	PostGolgi ctrl 32
N#Cc1c(C(F)(F)F)cc(-c2ccccc2Cl)[nH]c1=O	none
Clc1cccc(N2CCN(Cc3nc(-c4ccccc4)no3)CC2)c1	PostGolgi ctrl 34.5
Cc1cc(-c2ccccc2)n(-c2ccc(C(N)=O)cc2)n1	none (no result: PostGolgi yeast, PostGolgi ctrl)
Cc1ccc(S(=O)(=O)Nc2cccc(-c3cn4ccsc4n3)c2)cc1	PostGolgi ctrl 45.6
CN(C#N)c1nc(Cl)nc(Nc2cccc(Cl)c2)n1	none (no result: PostGolgi yeast, PostGolgi ctrl)
Cc1ccc(S(=O)(=O)N2CCN(c3ccc4nnc(-c5ccccc5)n4n3)CC2)cc1	PostGolgi ctrl 34.2
CC(=O)Nc1nc(COc2ccccc2)cs1	none
Cc1ccccc1N1CCN(Cc2cccc(C(=O)O)c2)CC1	none
COC(=O)C1=C(N)OC2=C(C(=O)CC(C)(C)C2)C1c1ccoc1 (configuration not stated)	none
O=C1CCCc2ccccc2N1Cc1ccc(Cl)cc1Cl	PostGolgi ctrl 31.0
CC(=O)C1=C(C)N(Cc2ccccc2)C(=O)N[C@H]1c1cccc(C(F)(F)F)c1	none (no result: PostGolgi yeast, PostGolgi ctrl)
CCOc1ccccc1-n1c(SCC(=O)N(CC)CC)nnc1-c1ccccn1	PostGolgi ctrl 40
O=C1CC(c2cccs2)Cc2nc(NCC3CCCO3)ncc21 (configuration not stated)	none
COc1ccc(OC)c(C(=O)c2ccc(C(=O)N3CCCCC3)cc2)c1	none
CCc1c(C(=O)NCCc2ccc(OC)c(OC)c2)[nH]c(C)c1C(C)=O	Yeast life ext 47
CC1CN=C(c2cccn2Cc2ccc(F)cc2Cl)O1 (configuration not stated)	PostGolgi ctrl 32.0
COC(=O)c1cccc(NC(=O)c2cccs2)c1C	none
O=C(CSc1nnc(-c2cc3ccccc3cc2O)n1Cc1ccco1)c1ccc(F)cc1	PostGolgi ctrl 80.3
Nc1nc(N)nc(-c2ccc(Oc3ccccc3)cc2)n1	none
Cn1ccnc1SCC(=O)Nc1cc(S(=O)(=O)N2CCOCC2)ccc1Cl	none (no result: PostGolgi yeast, PostGolgi ctrl)
CCOC(=O)C1=NN(C(C)=O)C2(CC(=O)N(c3cccc(C)c3)C2=O)C1 (configuration not stated)	none (no result: PostGolgi yeast, PostGolgi ctrl)
Cc1cnc(NC(=O)CCCc2nc3ccccc3s2)s1	none
COc1cccc(NS(=O)(=O)c2c(C)n(C)c(=O)n(C)c2=O)c1	none
Cc1cc(C)n(-c2nc(NCCCO)c3c4c(sc3n2)CCCC4)n1	PostGolgi ctrl 35
Clc1ccc2[nH]c3c(NCCN4CCOCC4)ncnc3c2c1	PostGolgi ctrl 30
CC(=O)C1=C(C)N(Cc2ccccc2)C(=O)N[C@@H]1c1cccc(C(F)(F)F)c1	Yeast life ext 29 (no result: PostGolgi yeast, PostGolgi ctrl)
O=C(c1ccc(Br)cc1)N1CCN(S(=O)(=O)c2ccccc2)CC1	PostGolgi ctrl 35
O=C1/C(=C\c2ccc(-c3ccccc3[N+](=O)[O-])o2)C(c2ccccc2)=NN1c1ccccc1	none (no result: PostGolgi yeast, Yeast life ext, PostGolgi ctrl)
Cc1nn2c([nH]c(=O)c3ccccc32)c1C=O	none
Cc1cc(C)cc(OCC(=O)N2CCCCCC2)c1	PostGolgi ctrl 34
Cc1ccccc1Nc1nc(N)nc(COC(=O)CCS(=O)(=O)c2ccccc2)n1	none
CC(C)OCCCNS(=O)(=O)c1ccc2ccccc2c1	Yeast life ext 108
Cc1cccc2cc(CN(C(=O)c3cnccn3)C3CCCCC3)c(Cl)nc12	PostGolgi ctrl 33
